Bioassay records: PubChem BioAssay, several laboratories
CSC inhib: cancer stem cell viability inhibitors, primary screen, luminescence. AID 2717, 2010. cancer stem cell-like cells viability. actives 1.1% (n = 300,000). inhibition, % at 7.5 µM; in the data active means inhibition above about 75%; inconclusive means no clear call, values can overlap the other calls; tested in HMLE shEcad cells
NLRP3 yeast inh: NALP3 inflammasome inhibitors in reconstituted yeast, primary screen, luminescence, uHTS; Yeast reconstituted NLRP3/ASC/caspase-1, beta-gal luminescence, 24 h; inhibition, % at 10 µM; actives 0.39% (n = 330,000);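 active means inhibition of 50% or more; inactive means inhibition below 50%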
Calb FLC: C. albicans growth inhibition with fluconazole, primary screen, CaCi-2 strain, Alamar Blue fluorescence; C. albicans CaCi-2 (fluconazole-resistant clinical isolate) + fluconazole, 48 h; growth inhibition, % (test concentration not listed); actives 0.57% (n = 300,000);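 active means growth inhibition above about 58% in most replicates, limit read from the data, passing the limit was not always enough; inconclusive means exactly half the replicates above a set limit; inactive means most replicates below a set limit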;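 further: all wells also contain fluconazole at 8 µg/ml as a sub-toxic cotreatment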
Mdm2 MdmX PPI: inhibitors of human Mdm2-MdmX association, primary screen, cell-based, luminescence, split luciferase, SaOS-2, uHTS; Protein Mdm4 (Homo sapiens) + E3 ubiquitin-protein ligase Mdm2 (Homo sapiens), …; SaOS-2 split-luciferase Mdm2/MdmX complementation; inhibition, % at 8 µM; actives 3% (n = 330,000);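 active means inhibition of at least 50% at 8 µM in the primary screen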
Target sequence (O15151 whole entry, looked up): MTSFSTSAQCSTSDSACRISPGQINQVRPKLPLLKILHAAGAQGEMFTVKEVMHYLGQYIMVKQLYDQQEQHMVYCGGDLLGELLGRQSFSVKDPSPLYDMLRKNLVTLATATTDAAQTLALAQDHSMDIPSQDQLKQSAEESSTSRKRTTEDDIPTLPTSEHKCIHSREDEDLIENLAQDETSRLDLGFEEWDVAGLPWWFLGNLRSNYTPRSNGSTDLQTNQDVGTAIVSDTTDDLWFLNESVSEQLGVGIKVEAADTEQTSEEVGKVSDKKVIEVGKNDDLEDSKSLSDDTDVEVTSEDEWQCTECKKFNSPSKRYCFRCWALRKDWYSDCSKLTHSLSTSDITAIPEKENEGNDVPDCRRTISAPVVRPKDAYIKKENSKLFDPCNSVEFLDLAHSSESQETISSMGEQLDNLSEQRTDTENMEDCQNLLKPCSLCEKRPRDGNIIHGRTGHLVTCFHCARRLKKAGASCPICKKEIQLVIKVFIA
Target sequence (Q00987 whole entry, looked up): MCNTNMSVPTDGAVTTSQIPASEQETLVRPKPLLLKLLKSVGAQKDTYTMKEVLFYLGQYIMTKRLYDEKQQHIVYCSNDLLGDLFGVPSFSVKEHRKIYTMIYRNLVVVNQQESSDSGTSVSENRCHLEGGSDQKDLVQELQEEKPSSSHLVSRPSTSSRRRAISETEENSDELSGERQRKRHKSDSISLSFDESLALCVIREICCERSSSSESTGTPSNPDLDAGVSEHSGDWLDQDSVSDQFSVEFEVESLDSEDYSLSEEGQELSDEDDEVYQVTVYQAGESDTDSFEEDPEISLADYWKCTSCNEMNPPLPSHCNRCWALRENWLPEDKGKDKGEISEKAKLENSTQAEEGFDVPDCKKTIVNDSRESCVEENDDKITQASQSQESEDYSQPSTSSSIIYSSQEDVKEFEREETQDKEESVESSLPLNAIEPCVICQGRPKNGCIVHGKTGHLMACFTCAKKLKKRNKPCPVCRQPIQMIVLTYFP
Beta apoptosis: inhibitors of cytokine-induced beta cell apoptosis, primary screen, luminescence | AID 435005, 2010 | actives 0.8% (n = 300,000) | protection from apoptosis, % (concentration not given with the values) | INS-1E cytokine-induced death, ATP luminescence, 48 h; percent of positive-control rescue, neutral wells zero;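 active means Every replicate reaches about 75%, or at least half do and their mean reaches it too, limit read from the data; inconclusive means At least half of replicates reach the limit but their mean does not; inactive means Under half of replicates reach the limit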;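 further: higher means more ATP so stronger rescue from cytokine killing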
T cruzi inh: inhibitors of intracellular T. cruzi growth, primary screen, luminescence, NIH3T3 host cells; T. cruzi beta-gal in NIH3T3, 90 h; inhibition, % (no concentration beside the values); actives 1.4% (n = 300,000);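 active means mean inhibition across valid replicates above about 55%, limit read from the data; inconclusive means mean below that limit but half or more replicates reach it; inactive means mean below it, under half of replicates reach it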;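 further: signal also drops with host cell toxicity which is not excluded here; higher percent means less beta-gal luminescence so fewer parasites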
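System: NIH/3T3 fibroblasts plus reporter T. cruzi. Medium: DMEM plus 2% FBS. Probe or stimulus: 5000 reporter trypomastigotes per well. Compound: single 50 nL compound addition per well in DMSO. Incubation: co-culture of at least 90 h after 3 h attachment. Detection: GalScreen β-gal luminescence, detergent lysis, 60 min. Evaluation: parasite load inhibition, %.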
Mdm2 MdmX conf: Mdm2-MdmX complex disruptors, retested hits, confirmation, luminescence, single concentration. shares compounds with Mdm2 MdmX PPI. Mdm2-MdmX binding, luminescent assay. inhibition, % at 8 µM. actives 55% (n = 10,000). AID 489028, 2010; in the data active means inhibition above about 40%
FLuc counter: full-length luciferase signal inhibition, confirmation, counter-screen for Mdm2/MdmX interaction inhibitor project, cell-based, single concentration, SaOS-2. shares compounds with Mdm2 MdmX PPI. SaOS-2 full-length luciferase counterscreen, luminescence. inhibition, % at 8 µM. actives 77% (n = 6,200);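 active means mean inhibition at 8 µM reaching about 37%, which flags the compound as non-specific, limit read from the data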;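 further: p53-null SaOS-2 cells with luciferase driven by a doxycycline-inducible promoter; compound on cells about two nights before reading with doxycycline added after day one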
Large screens that a line does not name were inactive (follow-up assays come after a bar, where shown). This is a sample that favours compounds with a hit; in the whole collection about 5.3% have one here.

COc1cc([N+](=O)[O-])cc(/C=N/NC(=O)c2ccc(NC(=O)c3ccc(C)cc3)cc2)c1O	Calb FLC 102, Mdm2 MdmX PPI 88 (no result: CSC inhib, Beta apoptosis) | Mdm2 MdmX conf 94 | FLuc counter inactive
Cc1c(C(=O)Nc2ccncc2)sc2nc(-c3ccc(F)cc3)cn12	Mdm2 MdmX PPI 67 | Mdm2 MdmX conf inactive
CCOC(=O)C1(Cc2cccc(OC)c2)CCN(CC=C(C)C)CC1	none
CCc1ccc2[nH]c(=O)c(CN(CCCN3CCOCC3)C(=O)Nc3cccc(Cl)c3)cc2c1	Mdm2 MdmX PPI 50.1 | Mdm2 MdmX conf inactive
O=C(N/N=C1\CCCc2ccccc21)c1cccc([N+](=O)[O-])c1	none
O=C(NC(Cc1c[nH]c2ccccc12)C(=O)Nc1ccc(F)cc1)c1cccs1 (centres undefined)	Mdm2 MdmX PPI 86 | Mdm2 MdmX conf 71 | FLuc counter 70
O=C(NC(=C(Cl)Cl)S(=O)(=O)c1ccc(Cl)cc1)c1ccccc1	Mdm2 MdmX PPI 62 | Mdm2 MdmX conf 58 | FLuc counter inactive
Cc1nn(-c2ccccc2)c(Cl)c1C(=O)N1CCN(c2ncnc3c2cnn3-c2ccccc2)CC1	Mdm2 MdmX PPI 97.0 | Mdm2 MdmX conf 88.5 | FLuc counter 58.5
O=C(NC(NC(=S)Nc1ccccc1)C(Cl)(Cl)Cl)c1cccc(Cl)c1 (centres undefined)	CSC inhib 89, Mdm2 MdmX PPI 93, Beta apoptosis 95, T cruzi inh 65 | Mdm2 MdmX conf 46 | FLuc counter 66
Nc1nnnn1/N=C/c1ccccc1OCc1ccc(Cl)cc1Cl	none
COc1ccc(-c2csc3ncnc(Sc4nnnn4C)c23)cc1	Mdm2 MdmX PPI 68 (no result: Calb FLC, T cruzi inh) | Mdm2 MdmX conf 46 | FLuc counter inactive
COC(=O)[C@H]1[C@H]2C[C@@H]3c4[nH]c5cc(OC)ccc5c4CCN3C[C@H]2C[C@@H](OC(=O)/C=C/c2cc(OC)c(OC)c(OC)c2)[C@@H]1OC	Mdm2 MdmX PPI 64 (no result: Calb FLC, T cruzi inh) | Mdm2 MdmX conf inactive | FLuc counter 70
CC(NC(=O)c1ccccc1)c1nnc(SCc2nc3ccccc3c(=O)[nH]2)n1C (centres undefined)	none
CCc1ccc(NC(=O)[C@H](Cc2c[nH]c3ccccc23)NC(=O)[C@@H]2Cc3ccccc3CN2)cc1	Mdm2 MdmX PPI 93 (no result: Beta apoptosis) | Mdm2 MdmX conf 83 | FLuc counter inactive
COc1ccc(O)c(/C=N/NC(=O)c2cccc(N3CCCC3=O)c2)c1	Mdm2 MdmX PPI 55, Beta apoptosis 94 (no result: CSC inhib) | Mdm2 MdmX conf 57 | FLuc counter 56
COc1ccc(-c2ccc(SCC(=O)N3CCN(c4ccccc4)CC3)nn2)cc1	Mdm2 MdmX PPI 52 | Mdm2 MdmX conf inactive
O=C(Nc1ccc(-c2csc(Nc3ccccc3)n2)cc1)c1cc([N+](=O)[O-])cc(C(F)(F)F)c1	none
COc1ccc(Nc2nccc(-c3cccc(N)c3)n2)cc1	Mdm2 MdmX PPI 65 | Mdm2 MdmX conf inactive
O=[N+]([O-])c1ccc(N=NN(CCO)CCO)cc1	none
CCOc1ccc(S(=O)(=O)n2cc(-c3ccccc3)c(N)n2)cc1	none
COCCOC(=O)c1[nH]c2c(c1C)C(=O)CC(c1cc(OC)ccc1OC)C2 (centres undefined)	none
COc1ccc(C2C(C(=O)c3cccs3)=C(O)C(=O)N2c2cccc(C)n2)cc1OC (centres undefined)	none
CC1(C)Oc2ccc3ccc(=O)oc3c2-c2cn[nH]c21	Mdm2 MdmX PPI 59.9 | Mdm2 MdmX conf inactive
